Numbered stars: 1 amine (or outer) side, 2 acyl side, 3 side chain; on linkers, the order of the positions; unused ones are H or OH. Bridge positions count the residues as written; N and C are the ends. Square brackets hold non-standard residues; d marks the D form. Peptide text beside a SMILES is read from it. * marks the point of attachment. hTyr(3S-OH,4S-OH,3'-OSO3H) = N[C@H](C(=O)O)[C@H](O)[C@@H](O)c1ccc(O)c(OS(=O)(=O)O)c1; Orn(4R-OH,5R-OH) = O=C([C@H](C[C@@H](O)[C@@H](O)N[*:3])N[*:1])[*:2]; Pro(3S-OH,4S-Me) = C[C@H]1CN[C@H](C(=O)O)[C@H]1O; X1 = CCCCCOc1ccc(-c2cc(-c3ccc(C(=O)*)cc3)no2)cc1; Gln(3R-OH) = NC(=O)C[C@@H](O)[C@H](N)C(=O)O; Hyp = O=C(O)[C@@H]1C[C@@H](O)CN1
Legend:
[1] = Drug level in lung transplant recipient invasive aspergillosis patient plasma at 150 mg, iv QD for 4 consecutive days measured after 24 hrs post last dose by HPLC; type: ADME, organism-based; conditions: human, read-out: Drug uptake
Procedure, shortened: (§1)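 150-mg IV micafungin, then bronchoscopy with BAL (20-ml saline aliquots) at the stated time after the dose. Blood was drawn in heparin at the same time. The BAL fluid was spun at 400 × g for 5 min at 4°C; supernatant and cell pellet were frozen at −80°C. Micafungin was measured by solid-phase extraction and C8 HPLC with UV detection at 271.5 nm, using anidulafungin as internal standard.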

[2] = Drug level in epithelial lining fluid of lung transplant recipient invasive aspergillosis patient at 150 mg, iv single dose measured after 5 hrs post dose by HPLC; conditions: human, read-out: Drug uptake
[3] = Clearance in lung transplant recipient invasive aspergillosis patient at 150 mg, iv QD for 4 consecutive days by HPLC; type: ADME, organism-based; conditions: human, in vivo
[4] = Cmax in epithelial lining fluid of lung transplant recipient invasive aspergillosis patient at 150 mg, iv QD for 4 consecutive days by HPLC; type: ADME, organism-based; parameters: dose 150 mg, route intravenous; conditions: human
Procedure, shortened: (§2)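 150-mg IV dose; BAL at 3, 5, 8, 18 or 24 h after the dose, about 4 subjects per time group. Plasma, ELF and alveolar cell drug was measured by reversed-phase HPLC with UV detection. Values were averaged per time point. Cmax is the highest mean over the five groups; Tmax is the mean dose-to-BAL time of that group.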

[5] = Drug level in epithelial lining fluid of lung transplant recipient invasive aspergillosis patient at 150 mg, iv QD for 4 consecutive days measured after 5 hrs post last dose by HPLC; type: ADME, organism-based; conditions: human, read-out: Drug uptake; procedure, shortened: as §1
[6] = Ratio of AUC (0 to 24 hrs) in lung transplant recipient invasive aspergillosis patient epithelial lining fluid to MIC90 for Aspergillus fumigatus; type: functional
[7] = Drug level in lung transplant recipient invasive aspergillosis patient plasma at 150 mg, iv QD for 4 consecutive days measured after 18 hrs post last dose by HPLC; type: ADME, organism-based; conditions: human, read-out: Drug uptake; procedure, shortened: as §1
[8] = Volume of distribution in lung transplant recipient invasive aspergillosis patient at 150 mg, iv QD for 4 consecutive days by HPLC; type: ADME, organism-based; conditions: human, in vivo
[9] = Drug level in epithelial lining fluid of lung transplant recipient invasive aspergillosis patient at 150 mg, iv QD for 4 consecutive days measured after 8 hrs post last dose by HPLC; type: ADME, organism-based; conditions: human, read-out: Drug uptake; procedure, shortened: as §1
[10] = Drug level in lung transplant recipient invasive aspergillosis patient plasma at 150 mg, iv QD for 4 consecutive days measured after 3 hrs post last dose by HPLC; type: ADME, organism-based; conditions: human, read-out: Drug uptake; procedure, shortened: as §1
[11] = Ratio of drug level in alveolar cell to plasma of lung transplant recipient invasive aspergillosis patient at 150 mg, iv QD for 4 consecutive days measured after 24 hrs post last dose; type: ADME, organism-based, Pneumocyte; conditions: human, alveolar cells / plasma
Homo sapiens [12] = assay: Hepatotoxicity in lung transplant recipient invasive aspergillosis patient assessed as serum creatinine level at 150 mg, iv QD for 4 consecutive days measured post last dose; type: toxicity, organism-based; conditions: in vivo
Procedure, shortened: (§3)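 Serum creatinine, AST, ALT and total bilirubin were recorded from routine clinical laboratory tests before enrolment and again after BAL, at a mean of 10.7 days after infusion.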

[13] = Ratio of Cmax in lung transplant recipient invasive aspergillosis patient epithelial lining fluid to MIC90 for Aspergillus fumigatus; type: functional
[14] = Ratio of total Cmax to MIC90 in lung transplant recipient invasive aspergillosis patient infected with Aspergillus fumigatus; type: functional
[15] = Drug level in lung transplant recipient invasive aspergillosis patient plasma at 150 mg, iv measured after 5 hrs post last dose by HPLC; conditions: human, read-out: Drug uptake
[16] = Ratio of AUC (0 to 24 hrs) in lung transplant recipient invasive aspergillosis patient plasma to MIC90 for Aspergillus fumigatus; type: functional
[17] = Ratio of drug level in epithelial lining fluid to plasma in lung transplant recipient invasive aspergillosis patient at 150 mg, iv measured after 5 hrs post last dose; conditions: human
[18] = AUC (0 to 24 hrs) in lung transplant recipient invasive aspergillosis patient plasma at 150 mg, iv administered as single dose; type: ADME, organism-based; parameters: dose 150 mg, time < 24 hr, route intravenous; conditions: human
Procedure, shortened: (§4)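 Single 150-mg IV dose in adult lung transplant recipients. Plasma, ELF (epithelial lining fluid) and alveolar cell concentrations were measured by HPLC at the time of bronchoscopy. AUC0-24 came from a population model: a linear four-compartment model fit to all compartments, with the plasma two-compartment model used for the plasma profile.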

[19] = Drug level in epithelial lining fluid of lung transplant recipient invasive aspergillosis patient at 150 mg, iv QD for 4 consecutive days measured after 24 hrs post last dose by HPLC; type: ADME, organism-based; conditions: human, read-out: Drug uptake; procedure, shortened: as §1
[20] = Drug level in alveolar cells of lung transplant recipient invasive aspergillosis patient at 150 mg, iv QD for 4 consecutive days measured after 18 hrs post last dose by HPLC; type: ADME, organism-based, Pneumocyte; conditions: human, read-out: Drug uptake; procedure, shortened: as §1
[21] = Tmax in epithelial lining fluid of lung transplant recipient invasive aspergillosis patient at 150 mg, iv QD for 4 consecutive days by HPLC; type: ADME, organism-based; conditions: human; procedure, shortened: as §2
[22] = AUC (0 to 24 hrs) in epithelial lining fluid of lung transplant recipient invasive aspergillosis patient plasma at 150 mg, iv administered as single dose; type: ADME, organism-based; parameters: time < 24 hr, dose 150 mg, route intravenous; conditions: human; procedure, shortened: as §4
Homo sapiens [23] = assay: Hepatotoxicity in lung transplant recipient invasive aspergillosis patient assessed as serum AST level at 150 mg, iv QD for 4 consecutive days measured post last dose; type: toxicity, organism-based; conditions: in vivo; procedure, shortened: as §3
[24] = Ratio of drug level in epithelial lining fluid to plasma in lung transplant recipient invasive aspergillosis patient at 150 mg, iv QD for 4 consecutive days measured after 18 hrs post last dose; type: ADME, organism-based; conditions: human
[25] = Cmax in alveolar cells of lung transplant recipient invasive aspergillosis patient at 150 mg, iv QD for 4 consecutive days by HPLC; type: ADME, organism-based, Pneumocyte; parameters: dose 150 mg, route intravenous; conditions: human; procedure, shortened: as §2

SMILES: CCCCCOc1ccc(-c2cc(-c3ccc(C(=O)N[C@H]4C[C@@H](O)[C@@H](O)NC(=O)[C@@H]5[C@@H](O)[C@@H](C)CN5C(=O)[C@H]([C@H](O)CC(N)=O)NC(=O)[C@H]([C@H](O)[C@@H](O)c5ccc(O)c(OS(=O)(=O)O)c5)NC(=O)[C@@H]5C[C@@H](O)CN5C(=O)[C@H]([C@@H](C)O)NC4=O)cc3)no2)cc1 [MICAFUNGIN] (X1-[Orn(4R-OH,5R-OH)]T[Hyp][hTyr(3S-OH,4S-OH,3'-OSO3H)][Gln(3R-OH)][Pro(3S-OH,4S-Me)]; lactam 1-C)
- concentration at 24 h [1]: 1570 ng/mL
- concentration at 5 h [2]: 710 ng/mL
- clearance [3]: 21.8 mL/min
- Cmax [4]: 1380 ng/mL
- concentration at 5 h [5]: 690 ng/mL
- Ratio [6]: 923.1
- concentration at 18 h [7]: 2380 ng/mL
- Vd [8]: 17.6 L
- concentration at 8 h [9]: 50 ng/mL
- concentration at 3 h [10]: 4930 ng/mL
- Kp at 24 h [11]: 6.22
- Activity (Homo sapiens [12]): 1.11 mg/dL
- Ratio [13]: 88.5
- Ratio [14]: 316
- concentration at 5 h [15]: 4810 ng/mL
- Ratio [16]: 5077
- Kp at 5 h [17]: 0.15
- AUC(0-t) at 24 h [18]: 79200 ng·h/mL
- concentration at 24 h [19]: 1380 ng/mL
- concentration at 18 h [20]: 17400 ng/mL
- Tmax [21]: 24.2 h
- AUC(0-t) at 24 h [22]: 14400 ng·h/mL
- Activity (Homo sapiens [23]): 28.6 IU/L
- Kp at 18 h [24]: 0.04
- Cmax [25]: 17400 ng/mL
